Results on 11 molecules are retold here after ChEMBL document CHEMBL1125046, “Beta-lactam analogues of oxotremorine. 3- and 4-methyl-substituted 2-azetidinones” (J Med Chem, 1990).

Assay [1] addresses Muscarinic acetylcholine receptor. Kind of assay: Dissociation constant of the drug-Muscarinic acetylcholine receptor complex. Type of assay: protein assay, Cavia porcellus.
The species entered for assay [2] is Cavia porcellus. Description: Maximal contractile response as a percentage of that elicited by carbachol. Format: functional. The method, boiled down:
(§1)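 Isolated ileum contractions recorded isotonically at 1 g tension with a displacement transducer. Cumulative concentration-response curves built by raising agonist concentration stepwise by a factor of 2.15. Maximal response expressed as a percentage of the carbachol maximum.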

For assay [3], the target named is Muscarinic acetylcholine receptor. Kind of assay: In vitro inhibition of binding of (-)-[3H]-NMS to Muscarinic acetylcholine receptor of rat cerebral cortex was determined. Format: tissue-based. An outline of the steps:
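Rat cerebral cortex (male Sprague-Dawley, 200–300 g) homogenised in 50 mM Na-K phosphate buffer, pH 7.4, then centrifuged and resuspended at 10 mg wet tissue/mL. Competition with 0.3 nM (–)-[3H]NMS for 30 min at 30 °C, followed by filtration. Nonspecific binding defined with 10 μM atropine. IC50 from a one-site nonlinear fit, converted to Ki by Cheng-Prusoff using NMS Kd 0.076 nM. Three experiments, each in triplicate.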

Assay [4] is filed under the species Cavia porcellus. Description: In vitro muscarinic activity against guinea pig ileum was determined. Format: functional. An outline of the steps: as §1

Turning to `CC1CC(=O)N(CC#CCN2CCCC2)C1` (configuration not stated), in assay [1], the Kd – broadly, the equilibrium constant for the complex coming apart – worked out at 10 µM. The molecule also showed an Emax in the assay filed under Cavia porcellus [2] of 0. For the same molecule, in assay [3], the inhibition constant (Ki) (commonly a measure of affinity in units of concentration, obtained from inhibition or displacement) stood at 5 µM.

In the case of `CC1CC(=O)N1CC#CCN(C)C` (configuration not stated), in the assay filed under Cavia porcellus [2], the Emax was found to be 95. The Ki in assay [3] was found to be 43 µM. Also, the EC50 (usually the concentration at which the effect is half-maximal) in the assay listed under Cavia porcellus [4] is 88000 nM.

Consider `CC1CCC(=O)N1CC#CCN1CCCC1` (configuration not stated), for which, in assay [1], the Kd amounted to 0.093 µM. In the assay listed under Cavia porcellus [2], the Emax was determined as 0. Further, the Ki in assay [3] was determined as 0.056 µM.

Turning to `CC1CN(CC#CCN2CCCC2)C1=O` (configuration not stated), the Emax in the assay filed under Cavia porcellus [2] was found to be 23. For the same molecule, the Ki in assay [3] was found to be 5.6 µM. The molecule also had an EC50 in the assay listed under Cavia porcellus [4] of 24000 nM.

In turn, `CC1CCC(=O)N1CC#CCN(C)C` (configuration not stated) showed a Kd in assay [1] of 4.3 µM. The Emax in the assay filed under Cavia porcellus [2] is recorded as 102. Besides, the Ki in assay [3] came to 2.2 µM. The same molecule registered an EC50 in the assay filed under Cavia porcellus [4] of 910 nM.

`O=C1CCCN1CC#CCN1CCCC1` [OXOTREMORINE] came in with a Kd in assay [1] of 0.93 µM. The Emax in the assay filed under Cavia porcellus [2] was 100. In assay [3], the Ki turned out to be 0.83 µM. In the assay listed under Cavia porcellus [4], this molecule returned an EC50 of 35 nM.

For `CC1CCN(CC#CCN2CCCC2)C1=O` (configuration not stated), the Kd in assay [1] was 11.5 µM. The Emax in the assay filed under Cavia porcellus [2] came to 100. Besides, in assay [3], the Ki came to 1.2 µM. Moreover, in the assay filed under Cavia porcellus [4], the half-maximal effective concentration (EC50) is 500 nM.

Molecule `CC1CC(=O)N1CC#CCN1CCCC1` (configuration not stated) returned a Kd in assay [1] of 1.7 µM. Further, in the assay filed under Cavia porcellus [2], the Emax is recorded as 0. The molecule also came in with an inhibition constant Ki in assay [3] of 0.99 µM.

In the case of `CC1CC(=O)N1CC#CC[N+](C)(C)C` (configuration not stated), the Emax in the assay filed under Cavia porcellus [2] came out at 97. For the same molecule, the inhibitory constant (Ki) in assay [3] stood at 19.6 µM. Moreover, the EC50 in the assay filed under Cavia porcellus [4] amounted to 55000 nM.

In assay [1], `CC1CCC(=O)N1CC#CC[N+](C)(C)C` (configuration not stated) showed an equilibrium dissociation constant (Kd) of 1.7 µM. The same molecule came in with an Emax in the assay listed under Cavia porcellus [2] of 100. The molecule also gave a Ki in assay [3] of 0.61 µM. For the same molecule, the EC50 in the assay listed under Cavia porcellus [4] is 180 nM.

As to `O=C1CCN1CC#CCN1CCCC1`, in the assay listed under Cavia porcellus [2], the Emax stood at 100. Also, in assay [3], the inhibition constant (Ki) came out at 0.94 µM. The molecule also came in with an EC50 in the assay listed under Cavia porcellus [4] of 290 nM.
